We go through 41 compounds from ChEMBL document CHEMBL1143610, “Applying linear interaction energy method for rational design of noncompetitive allosteric inhibitors of the sarco- and endoplasmic reticulum calcium-ATPase” (J Med Chem, 2005).

Assay [1] deals with T1, Sarcoplasmic/endoplasmic reticulum calcium ATPase 1 (Homo sapiens, UniProt O14983). Briefly: Inhibitory potency against sarco- endoplasmic reticulum calcium-ATPase in relative to thapsigargin (Experimental).
Target sequence in this assay (O14983 whole entry, looked up): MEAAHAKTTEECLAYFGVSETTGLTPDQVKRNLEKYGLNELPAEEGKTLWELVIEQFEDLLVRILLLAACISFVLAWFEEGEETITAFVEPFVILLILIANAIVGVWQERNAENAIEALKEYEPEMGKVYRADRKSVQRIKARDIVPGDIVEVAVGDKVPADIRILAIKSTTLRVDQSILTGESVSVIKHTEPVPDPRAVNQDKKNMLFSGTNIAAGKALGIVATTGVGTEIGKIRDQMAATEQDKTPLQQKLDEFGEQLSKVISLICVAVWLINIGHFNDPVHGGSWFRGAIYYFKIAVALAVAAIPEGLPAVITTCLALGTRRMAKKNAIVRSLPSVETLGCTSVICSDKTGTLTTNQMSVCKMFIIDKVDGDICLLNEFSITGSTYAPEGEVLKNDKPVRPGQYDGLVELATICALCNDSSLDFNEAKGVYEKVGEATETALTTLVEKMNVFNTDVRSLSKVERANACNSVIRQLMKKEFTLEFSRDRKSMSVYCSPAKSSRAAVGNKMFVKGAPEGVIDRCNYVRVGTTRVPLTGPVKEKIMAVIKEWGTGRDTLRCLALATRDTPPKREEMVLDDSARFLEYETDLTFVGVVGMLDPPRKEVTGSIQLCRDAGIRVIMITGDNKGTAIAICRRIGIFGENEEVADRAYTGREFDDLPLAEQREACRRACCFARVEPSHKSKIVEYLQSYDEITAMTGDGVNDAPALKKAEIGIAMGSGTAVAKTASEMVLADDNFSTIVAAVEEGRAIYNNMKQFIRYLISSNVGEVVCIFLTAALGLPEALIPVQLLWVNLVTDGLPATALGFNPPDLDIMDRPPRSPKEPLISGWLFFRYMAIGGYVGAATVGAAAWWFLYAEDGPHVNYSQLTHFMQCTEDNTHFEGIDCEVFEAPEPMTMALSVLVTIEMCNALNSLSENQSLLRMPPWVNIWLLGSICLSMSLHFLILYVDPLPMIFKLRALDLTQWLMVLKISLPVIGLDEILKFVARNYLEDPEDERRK
Assay [2] addresses T1, Sarcoplasmic/endoplasmic reticulum calcium ATPase 1. Briefly: Inhibitory activity against sarco- endoplasmic reticulum calcium-ATPase.
Target sequence in this assay (O14983 whole entry): as the sequence (O14983 whole entry, looked up) above
Assay [3] has the same target. Briefly: Inhibitory potency against sarco- endoplasmic reticulum calcium-ATPase in relative to thapsigargin by using SGB-LIE method. The gist of the method:
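SGB-LIE computation with a surface generalized Born continuum solvent. SERCA coordinates came from one TG-bound monomer of PDB 1IWO, truncated to the transmembrane domain, lumen and the near-membrane cytoplasmic part. Histidine protonation was set to favour H-bonds. Ligands were superimposed on bound TG, with O-8 side chains in the hydrophobic channel. Vacuum minimisation held protein atoms fixed except nonpolar H. LIE parameters were fitted to experimental data for 20 training analogues.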
Target sequence in this assay (O14983 whole entry, looked up): as above

Assay [4] shares this target. Briefly: Inhibitory potency against sarco- endoplasmic reticulum calcium-ATPase in relative to thapsigargin.
Target sequence in this assay (O14983 whole entry, looked up): as above

With `CCCCCCCC(=O)O[C@@H]1C(=O)C(C)=C2[C@H]1[C@@](C)(OC(C)=O)C[C@H](OC(=O)CCCCCCCCCCCNC(=O)CCC(N)C(=O)O)[C@@]1(O)[C@H]2OC(=O)[C@@]1(C)O` (some centres not stated), the RIC50 in assay [1] was 0.83; in assay [3], 5. Also, in assay [2], the IC50 was found to be 0.0012 µM.

For `C/C=C(/C)C(=O)O[C@H]1C(C)=C2[C@H]([C@@H]1OC(=O)CCCCCCC)[C@@](C)(OC(C)=O)C[C@H](OC(=O)CCCCCN)[C@@]1(O)[C@H]2O[C@H](O)[C@@]1(C)O`, the RIC50 in assay [4] is 0.01.

As to `C/C=C(/C)C(=O)O[C@H]1C(C)=C2[C@H]([C@@H]1OC(=O)CCCCCCC)[C@@](C)(OC(C)=O)C[C@H](OC(=O)CCCCCCN)[C@@]1(O)[C@H]2O[C@H](O)[C@@]1(C)O`, the RIC50 in assay [4] amounted to 0.011.

As to `C/C=C(/C)C(=O)O[C@H]1C(C)=C2[C@H]([C@@H]1OC(=O)CCCCC)[C@@](C)(O)C[C@H](OC(=O)CCC)[C@@]1(O)[C@H]2O[C@H]2OC(C)(C)O[C@]21C`, the RIC50 in assay [4] was 0.002.

For the compound `C/C=C(/C)C(=O)O[C@H]1C(C)=C2[C@H]([C@@H]1OC(=O)CCCCCCC)[C@@](C)(OC(C)=O)C[C@H](OC(=O)CCCc1ccc(N)cc1)[C@@]1(O)[C@H]2O[C@H](O)[C@@]1(C)O`, the RIC50 in assay [4] was determined as 0.6.

Consider `C/C=C(/C)C(=O)O[C@H]1C(C)=C2[C@H]([C@@H]1OC(=O)CCCCCCC)[C@@](C)(O)C[C@H](OC(=O)CCCCCCC)[C@@]1(O)[C@H]2OC(O)[C@@]1(C)O` (some centres not stated), for which the RIC50 in assay [4] was determined as 0.08.

Turning to `C/C=C(/C)C(=O)O[C@H]1C(C)=C2[C@H]([C@@H]1OC(=O)CCCCC)[C@@](C)(OC(C)=O)C[C@H](OC(=O)CCC)[C@@]1(O)[C@H]2O[C@H]2O[C@H](OCC)O[C@]21C`, the RIC50 in assay [4] turned out to be 0.4.

Regarding `C/C=C(/C)C(=O)O[C@H]1C(C)=C2[C@H]([C@@H]1OC(=O)CCCCCCC)[C@@](C)(OC(C)=O)C[C@@H](OC(=O)CCC)[C@@]1(O)[C@H]2OC(=O)[C@@]1(C)O`, the RIC50 in assay [4] worked out at 0.0003.

On to `C/C=C(/C)C(=O)O[C@H]1C(C)=C2[C@H]([C@@H]1OC(=O)CCCCCCC)[C@@](C)(OC(C)=O)C[C@H](OC(=O)c1ccc(N)cc1)[C@@]1(O)[C@H]2O[C@H](O)[C@@]1(C)O`, for which the RIC50 in assay [4] was 0.59.

Turning to `CCCCCCCCO[C@@H]1C(C)=C2[C@H]([C@@H]1OC(=O)CCCCCCC)[C@@](C)(OC(C)=O)C[C@H](OC(=O)CCC)[C@@]1(O)[C@H]2OC(=O)[C@@]1(C)O`, in assay [4], the RIC50 worked out at 0.002.

Regarding `C/C=C(/C)C(=O)O[C@H]1C(C)=C2[C@H]([C@@H]1OC(=O)CCCCCCC)[C@@](C)(OC(C)=O)C[C@H](OC(=O)CCc1ccc(NC(=O)OC(C)(C)C)cc1)[C@@]1(O)[C@H]2O[C@H](O)[C@@]1(C)O`, the RIC50 in assay [4] came to 0.52.

For `C/C=C(/C)C(=O)O[C@H]1C(C)=C2[C@H]([C@@H]1OC(=O)CCCCCCC)[C@@](C)(OC(C)=O)C[C@H](OC(=O)CCCCCCCCCCCNC(=O)[C@@H](N)CC(C)C)[C@@]1(O)[C@H]2O[C@H](O)[C@@]1(C)O`, the RIC50 in assay [4] was determined as 0.294.

As for `CCCCCCCC(=O)O[C@@H]1C(=O)C(C)=C2[C@H]1[C@@](C)(OC(C)=O)C[C@H](OC(=O)CCC)[C@@]1(O)[C@H]2OC(=O)[C@@]1(C)O`, in assay [4], the RIC50 came out at 0.015.

`C/C=C(/C)C(=O)O[C@H]1C(C)=C2[C@H]([C@@H]1OC(=O)CCCCCCC)[C@@](C)(OC(C)=O)C[C@H](OC(=O)/C=C/c1ccc(N)cc1)[C@@]1(O)[C@H]2O[C@H](O)[C@@]1(C)O`: in assay [4], the RIC50 stood at 0.59.

Take `C/C=C(/C)C(=O)O[C@H]1C(C)=C2[C@H]([C@@H]1OC(=O)CCCCCCC)[C@@](C)(OC(C)=O)C[C@H](OC(=O)CCC)[C@@]1(O)[C@H]2O[C@H]2O[C@]21C`: the RIC50 in assay [4] was determined as 0.186.

For the compound `CCCCCCCC(=O)O[C@H]1[C@H]2C(=C(C)[C@@H]1OC(=O)CCCCCCC)[C@@H]1OC(=O)[C@@](C)(O)[C@@]1(O)[C@@H](OC(=O)CCC)C[C@]2(C)OC(C)=O`, in assay [4], the RIC50 worked out at 0.09.

Take `C/C=C(/C)C(=O)O[C@H]1C(C)=C2[C@H]([C@@H]1OC(=O)CCCCCCC)[C@@](C)(OC(C)=O)C[C@H](O)[C@@]1(O)[C@H]2O[C@H](O)[C@@]1(C)O`: in assay [4], the RIC50 worked out at 0.19.

Regarding `CCCCCCCC(=O)O[C@@H]1C(=O)C(C)=C2[C@H]1[C@@](C)(OC(C)=O)C[C@H](OC(=O)CCC(=O)Nc1ccc(C)c(N)c1)[C@@]1(O)[C@H]2OC(=O)[C@@]1(C)O`, the RIC50 in assay [1] stood at 0.004; in assay [3], 0.0006. Besides, the half-maximal inhibitory concentration (IC50) in assay [2] was determined as 9.04 µM.

Consider `C/C=C(/C)C(=O)O[C@H]1C(C)=C2[C@H]([C@@H]1OC(=O)CCCCC)[C@@](C)(OC(C)=O)C[C@H](OC(=O)CCC)[C@@]1(O)[C@H]2O[C@@H](OCC)[C@@]1(C)O`, for which the RIC50 in assay [4] is 0.52.

For the compound `C/C=C(/C)C(=O)O[C@H]1C(C)=C2[C@H]([C@@H]1OC(=O)CCCCCCC)[C@@](C)(OC(C)=O)C[C@H](OC(=O)CCCCCCCCCCN)[C@@]1(O)[C@H]2O[C@H](O)[C@@]1(C)O`, the RIC50 in assay [4] is 0.333.

Consider `C/C=C(/C)C(=O)O[C@H]1C(C)=C2[C@H]([C@@H]1OC(=O)CCCCCCC)[C@@](C)(OC(C)=O)C[C@H](OC(=O)CCc1ccc(N)cc1)[C@@]1(O)[C@H]2O[C@H](O)[C@@]1(C)O`, for which, in assay [4], the RIC50 was 0.68.

On to `C/C=C(\C)C(=O)O[C@H]1C(C)=C2[C@H]([C@@H]1OC(=O)CCCCCCC)[C@@](C)(O)C[C@H](OC(=O)CCC)[C@@]1(O)[C@H]2OC(=O)[C@@]1(C)O`, for which, in assay [4], the RIC50 worked out at 0.02.

With `C/C=C(/C)C(=O)O[C@H]1C(C)=C2[C@H]([C@@H]1OC(=O)CCCCCCC)[C@@](C)(OC(C)=O)C[C@H](OC(=O)CCC)[C@@]1(O)[C@H]2OC(=O)[C@@]1(C)O` (stereo in doubt; form 2), in assay [4], the RIC50 came out at 0.67.

`C/C=C(\C)C(=O)O[C@H]1C(C)=C2[C@H]([C@@H]1OC(=O)CCCCCCC)[C@@](C)(OC(C)=O)C[C@H](OC(=O)CCC)[C@@]1(OC(C)=O)[C@H]2OC(=O)[C@@]1(C)OC(C)=O`: in assay [4], the RIC50 came out at 0.07.

`C/C=C(/C)C(=O)O[C@H]1C(C)=C2[C@H]([C@@H]1OC(=O)CCCCC)[C@@](C)(OC(C)=O)C[C@H](OC(=O)CCC)[C@@]1(O)[C@H]2OC(=O)[C@@]1(C)O`: the RIC50 in assay [4] was 0.98.

Turning to `C/C=C(/C)C(=O)O[C@H]1C(C)=C2[C@H]([C@@H]1O)[C@@](C)(O)C[C@H](OC(=O)CCC)[C@@]1(O)[C@H]2O[C@H]2OC(C)(C)O[C@]21C`, the RIC50 in assay [4] was 0.0002.

As to `C/C=C(/C)C(=O)O[C@H]1C(C)=C2[C@H]([C@@H]1OC(=O)CCCCCCC)[C@@](C)(OC(C)=O)C[C@H](OC(=O)CCCCCC(=O)Nc1ccc(C)c(N)c1)[C@@]1(O)[C@H]2O[C@H](O)[C@@]1(C)O`, the RIC50 in assay [4] is 0.22.

On to `C/C=C(\C)C(=O)O[C@H]1C(C)=C2[C@H]([C@@H]1OC(=O)CCCCCCC)[C@@](C)(OC(C)=O)C[C@H](OC(=O)CCC)[C@@]1(OC(C)=O)[C@H]2OC(=O)[C@@]1(C)O`, for which the RIC50 in assay [4] was 0.36.

Regarding `C/C=C(/C)C(=O)O[C@H]1C(C)=C2[C@H]([C@@H]1OC(=O)CCCCCCC)[C@@](C)(OC(C)=O)C[C@H](OC(=O)CCC(=O)Nc1ccc(C)c(N)c1)[C@@]1(O)[C@H]2O[C@H](O)[C@@]1(C)O`, the RIC50 in assay [4] came to 0.003.

As to `C/C=C(/C)C(=O)O[C@H]1C(C)=C2[C@H]([C@@H]1OC(=O)CCCCCCC)[C@@](C)(OC(C)=O)C[C@H](OC(=O)CCCCCCCCCCCN)[C@@]1(O)[C@H]2O[C@H](O)[C@@]1(C)O`, the RIC50 in assay [4] amounted to 0.384.

Turning to `C/C=C(/C)C(=O)O[C@H]1C(C)=C2[C@H]([C@@H]1OC(=O)CCCCC)[C@@](C)(OC(C)=O)C[C@H](OC(=O)CCC)[C@@]1(O)[C@H]2O[C@H]2O[C@@H](OCC)O[C@]21C`, the RIC50 in assay [4] was 0.02.

As to `C/C=C(/C)C(=O)O[C@H]1C(C)=C2[C@H]([C@@H]1OC(=O)CCCCC)[C@@](C)(OC(C)=O)C[C@H](OC(=O)CCC)[C@@]1(O)[C@H]2O[C@H]2OCO[C@]21C`, in assay [4], the RIC50 was 0.06.

Turning to `CCCCCCCC(=O)O[C@@H]1C(=O)C(C)=C2[C@H]1[C@@](C)(OC(C)=O)C[C@H](OC(=O)CCCC(=O)O)[C@@]1(O)[C@H]2OC(=O)[C@@]1(C)O`, the RIC50 was determined as 0.02 in assay [1] and 0.31 in assay [3]. For the same compound, the IC50 in assay [2] amounted to 0.0198 µM.

`C/C=C(/C)C(=O)O[C@H]1C(C)=C2[C@H]([C@@H]1OC(=O)CCCCCCC)[C@@](C)(OC(C)=O)C[C@H](OC(=O)CCCCCCCN)[C@@]1(O)[C@H]2O[C@H](O)[C@@]1(C)O`: in assay [4], the RIC50 is 0.059.

With `C/C=C(/C)C(=O)O[C@H]1C(C)=C2[C@H]([C@@H]1OC(=O)CCCCCCC)[C@@](C)(OC(C)=O)C[C@H](OC(=O)CCCCCCCCCCCNC(=O)[C@@H](N)CO)[C@@]1(O)[C@H]2O[C@H](O)[C@@]1(C)O`, the RIC50 in assay [4] stood at 1.25.

In the case of `C/C=C(/C)C(=O)O[C@H]1C(C)=C2[C@H]([C@@H]1OC(=O)CCCCC)[C@@](C)(OC(C)=O)C[C@H](OC(=O)CCC)[C@@]1(O)[C@H]2O[C@H](OCC)[C@@]1(C)O`, the RIC50 in assay [4] is 0.85.

With `C/C=C(/C)C(=O)O[C@H]1C(C)=C2[C@H]([C@@H]1OC(=O)CCCCCCC)[C@@](C)(OC(C)=O)C[C@H](OC(=O)CCCCCNC(=O)[C@@H](N)CC(C)C)[C@@]1(O)[C@H]2O[C@H](O)[C@@]1(C)O`, the RIC50 in assay [4] is 0.004.

For the compound `C/C=C(\C)C(=O)O[C@H]1C(C)=C2[C@H]([C@@H]1OC(=O)CCCCCCC)[C@@](C)(OC(C)=O)C[C@H](OC(=O)CCC)[C@@]1(O)[C@H]2OC(=O)[C@@]1(C)OC(C)=O`, in assay [4], the RIC50 came to 0.4.

`C/C=C(/C)C(=O)O[C@H]1C(C)=C2[C@H]([C@@H]1OC(=O)CCCCCCC)[C@@](C)(OC(C)=O)C[C@H](OC(=O)/C=C/c1ccc(NC(=O)OC(C)(C)C)cc1)[C@@]1(O)[C@H]2O[C@H](O)[C@@]1(C)O`: the RIC50 in assay [4] stood at 0.54.

`C/C=C(/C)C(=O)O[C@H]1C(C)=C2[C@H]([C@@H]1OC(=O)CCCCCCC)[C@@](C)(OC(C)=O)C[C@H](OC(=O)CCCCCCCCCCCNC(=O)[C@H](C)N)[C@@]1(O)[C@H]2O[C@H](O)[C@@]1(C)O`: in assay [4], the RIC50 came out at 0.833.

As to `C/C=C(/C)C(=O)O[C@H]1C(C)=C2[C@H]([C@@H]1OC(=O)CCCCCCC)[C@@](C)(OC(C)=O)C[C@H](OC(=O)CCC)[C@@]1(O)[C@H]2OC(=O)[C@@]1(C)O` (stereo in doubt; form 1), in assay [4], the RIC50 was found to be 1.
